Where a SMILES comes first, the peptide text is derived from it. Bridges are numbered along the chain shown (N, C = ends). Roman numbers before positions name the chains, in order. The star is where a group is joined. X1 = O=C(Cn1cc(CCCC(=O)*)nn1)NC(COCc1cn(CCO[C@H]2O[C@H](CO)[C@@H](O)[C@H](O)[C@@H]2O)nn1)(COCc1cn(CCO[C@H]2O[C@H](CO)[C@@H](O)[C@H](O)[C@@H]2O)nn1)COCc1cn(CCO[C@H]2O[C@H](CO)[C@@H](O)[C@H](O)[C@@H]2O)nn1
Assays:
[1] = test system: CD86^+ and CD206^+ TAMs, CD4^+ and CD8^+ T cells; experiment: Multiplex immunofluorescence of whole tumor slices; type: in vivo, mouse
[2] = test system: M2-like (CD206) and M1-like (CD86) macrophages; experiment: Flow cytometry of TAM polarization in tumors; type: in vivo, mouse
[3] = Secondary structure by CD and FTIR; type: physicochemical; conditions: CD: 10 μM, deionized water, 25°C, 1 hour; FTIR: 100 μM, distilled water, 60 min
In short: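 For CD, test compound (10 µM) was dissolved in deionized water at 25°C for 1 h and scanned at 500 nm/min with 0.5 nm resolution, with solvent background subtracted. For FTIR, samples were freshly prepared at 100 µM in distilled water for 60 min, dried on calcium fluoride tablets and recorded.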

EJ cells [4] = experiment: Transwell migration assay; type: cell-based, human; conditions: 50 μM, 24 hours; versus saline and PepCXCR4
In short: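 EJ cells (1 × 10⁵) in 150 µl serum-free DMEM were placed in the upper Transwell chamber with saline or test compound (50 µM). Complete medium was in the lower chamber. After 24 h, non-migrated cells were swabbed away. Migrated cells were fixed in 4% paraformaldehyde, stained with 0.05% crystal violet for 10 min, photographed and counted.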

[5] = test system: pErk and pAkt in tumor tissues; experiment: Immunohistochemistry of pErk and pAkt in EJ tumor tissues; type: in vivo, mouse; conditions: EJ xenograft, versus saline
EJ cells (CXCR4) = experiment: CLSM imaging of bsGP; type: cell-based, human
EJ cells [6] = experiment: Cell viability; type: cell-based, human; conditions: 50 μM, 24 hours, CCK-8; n = 3
In short: (§1)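 Cells were seeded at 5 × 10⁴ per well in RPMI 1640 and cultured overnight at 37°C, 5% CO₂. Test compound was added at 10, 20, 50, 100, 200 or 500 µM for 24 h, then CCK-8 for 2 h at 37°C. Absorbance was read at 450 nm against a 690 nm reference. Viability = (A_s − A_b)/(A_c − A_b) × 100% versus saline-treated wells. Run in triplicate.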

[7] = test system: tumor fibrosis in MB49-Luc tumor; experiment: Tumor fibrosis; type: in vivo, mouse; conditions: versus saline and PepCXCR4
RAW264.7 cells [8] = experiment: Cell viability; type: cell-based; conditions: 50 μM, 24 hours, CCK-8; n = 3
In short: as §1

MB49-Luc tumor = experiment: Antitumor efficiency in MB49-Luc tumor-bearing mice; type: in vivo, mouse; conditions: 500 μM, 100 μl, five doses
orthotopic bladder tumor = type: in vivo, mouse; conditions: 500 μM, 100 μl, intravesical instillation
In short: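 Once bladder tumor growth was confirmed, test compound (500 µM, 100 µl) was instilled intravesically and kept in the bladder for 60 min. Whole-body fluorescence was scanned with IVIS at 1, 4, 8, 12, 24, 48 and 72 h. The bladder was exteriorised and imaged ex vivo at 1 h after infusion.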

[9] = test system: TNF-α, IL-12, IL-10 and TGF-β; experiment: Intratumoral cytokines in homogenized tumor tissues; type: in vivo, mouse; conditions: versus saline and PepCXCR4
[10] = test system: CD8^+ T cells and Tregs in tumor; experiment: Flow cytometry of tumor T cells; type: in vivo, mouse
NF-κB in RAW264.7 cells = experiment: Western blot of NF-κB phosphorylation in RAW264.7 cells; type: cell-based; conditions: 50 μM, 24 hours; compared with mannose
NF-κB in tumor tissues = experiment: Western blot of NF-κB phosphorylation in tumor tissues; type: in vivo, mouse; conditions: 500 μM, 100 μl, every 2 days, five times; compared with mannose
RAW264.7 cells [11] = experiment: CLSM imaging of bsGP; type: cell-based; conditions: Cy-labeled bsGP
[12] = test system: tumor tissue in orthotopic bladder cancer mice; experiment: Tumor penetration by immunofluorescence of frozen sections; type: in vivo, mouse; conditions: Cy-labeled bsGP; distance from vessels, compared with antibody
In short: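 Orthotopic EJ xenograft nude mice with tumors of about 200 mm³ received saline or test compound (500 µM, 100 µl) by intravesical instillation. Frozen tumor sections were imaged by confocal microscopy.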

EJ cells [13] = experiment: SEM of nanofibrils on EJ cell surface; type: cell-based, human; conditions: 50 μM, 12 and 24 hours
In short: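 EJ cells (1 × 10⁵ per well) were seeded on silicon wafers and cultured 12 h. Saline or test compound (50 µM) was then added for a further 12 and 24 h. The cell surface was examined by scanning electron microscopy.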

[14] = test system: CD86^+ and CD206^+ TAMs, CD4^+ and CD8^+ T cells proximal to CXCR4^+ tumor cells; experiment: Spatial distance of immune cells to CXCR4^+ tumor cells; type: in vivo, mouse
[15] = test system: pErk and pAkt (CXCR4 downstream) in EJ cells; experiment: Western blot of Erk and Akt phosphorylation in EJ cells; type: cell-based, human
In short: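 EJ cells were lysed in buffer with protease inhibitor and centrifuged 15 min; protein was measured by BCA. 30 µg protein was run on SDS-PAGE and transferred to PVDF. Membranes were blocked 1 to 2 h at room temperature in 5% nonfat milk, 0.1% Tween 20, 10 mM TBS. Primary antibody was applied overnight at 4°C, then secondary for 1 to 2 h at room temperature. Detection was by chemiluminescence.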

EJ xenograft tumor = conditions: 500 μM, 100 μl, intravenous
[16] = immunofluorescence, versus saline

In the case of `CC(C)C[C@H](NC(=O)[C@H](Cc1ccc(O)cc1)NC(=O)CNC(=O)[C@H](CC(C)C)NC(=O)[C@@H]1CCCN1C(=O)CCCc1cn(CC(=O)NC(COCc2cn(CCO[C@H]3O[C@H](CO)[C@@H](O)[C@H](O)[C@@H]3O)nn2)(COCc2cn(CCO[C@H]3O[C@H](CO)[C@@H](O)[C@H](O)[C@@H]3O)nn2)COCc2cn(CCO[C@H]3O[C@H](CO)[C@@H](O)[C@H](O)[C@@H]3O)nn2)nn1)C(=O)NCC(=O)NCCCC[C@H](NC(=O)[C@H](CCCCN)NC(=O)[C@H](CC(=O)O)NC(=O)[C@@H]1CCCN1C(=O)[C@H](CCCNC(=N)N)NC(=O)[C@H](Cc1c[nH]cn1)NC(=O)[C@H](Cc1c[nH]c2ccccc12)NC(=O)[C@H](CO)NC(=O)[C@H](C)NC(=O)CNC(=O)[C@@H](N)CC(C)C)C(=O)N[C@@H](CC(C)C)C(=O)N[C@H](C(=O)N[C@@H](Cc1ccccc1)C(=O)N[C@@H](Cc1ccccc1)C(=O)N[C@@H](C)C(=O)N[C@@H](CCC(=O)O)C(=O)N[C@@H](CS)C(=O)NCC(=O)O)C(C)C` [bsGP] (I: H-LGASWHRPDKKLVFFAECG-OH / II: X1-PLGYLG; amide I:11-II:C; N-terminus and C-terminus assumed), the “CD4^+ T cells in whole tumor slice” value ([1]; MB49-Luc, C57BL/6, 500 μM, 100 μl, every other day, five times, saline 1.74%) is reported as 4.35%, the “CD206^+ M2-like TAMs in whole tumor slice” value ([1]; MB49-Luc, C57BL/6, 500 μM, 100 μl, every other day, five times, saline 20.94%) is reported as 13.0% and the “increase of CD86^+ M1-like TAMs” value ([1]; immunofluorescence) is reported as 2.3 fold. For the same compound, the “increase of CD4^+ T cells” value [1, 16] was 2.5 fold, the “increase of CD8^+ T cells” value [1, 16] was 2.6 fold and the body weight loss (C57BL/6 mice; C57BL/6 mice) was “without loss of body weight”. The severe systemic toxicity (C57BL/6 mice; intravesical, treatment dose) was “did not induce severe systemic toxicity”, the “signs of a deteriorating general condition” value (C57BL/6 mice; red skin or reduced food consumption) was “no signs of a deteriorating general condition” and the “increase of M1-like TAMs” value ([2]; from 14.2 to 25.4%) was “approximately 11.2%”. The “decrease of M2-type macrophages” value ([2]; from 29.2 to 17.3%) was “approximately 11.9%”, the secondary structure [3] was “random coil structure” and the migration capacity (EJ cells [4]) was “evidently decreased”. For the same compound, the “phosphorylation levels of Erk and Akt in tumor tissues” value [5] was “strongly inhibited”, the “localization on EJ cells” value (EJ cells (CXCR4); Cy-labeled bsGP, 50 μM, pH 7.4, saline, 37°C, 15 min) was “observed on the cytomembrane of tumor cells (EJ)” and the “colocalization with GFP-encoded CXCR4” value (EJ cells (CXCR4); EJ cells transfected with GFP-encoded CXCR4) was “Overlapping green fluorescence (CXCR4) with red fluorescence (bsGP)”. The “effect on viability of EJ cells” value (EJ cells [6]) was “no substantial impact”, the tumor fibrosis [7] was “strongly inhibited” and the “effect on viability of RAW264.7 cells” value (RAW264.7 cells [8]) was “no substantial impact”. The “body weight loss, MB49-Luc” value (MB49-Luc tumor) was “no obvious loss of body weight”, the “fluorescence signal at the tumor site” value (orthotopic bladder tumor) was “evident fluorescence signals” and the “intratumoral secretion of IL-10” value [9] was “down-regulated”. For the same compound, the “intratumoral secretion of IL-12” value [9] was “substantially up-regulated”, the “intratumoral secretion of TGF-β” value [9] was “down-regulated” and the “intratumoral secretion of TNF-α” value [9] was “substantially up-regulated”. For the same compound, the “CD4^+Foxp3^+ Tregs” value ([10]; saline 8.58%) was 6.80%, the “granzyme B^+CD8^+ T cells” value ([10]; saline 9.44%) was 19.60% and the “proportion of CD45^+CD3^+CD8^+ T cells” value ([10]; saline 16.3%) was 25.8%. The “NF-κB phosphorylation in RAW264.7 cells” value (NF-κB in RAW264.7 cells) was “effectively activated”, the “NF-κB phosphorylation in tumor tissues” value (NF-κB in tumor tissues) was “effectively activated” and the “localization on RAW264.7 cells” value (RAW264.7 cells [11]) was “observed on the cytomembrane”. For the same compound, the “penetration in tumor tissue” value [12] was “deep penetration capability”, the “nanofibrillar network on EJ cell surface” value (EJ cells [13]) was “presence of a nanofibrillar network” and the “decrease of CD206^+ M2-like TAMs versus saline” value ([14]; 5- to 10-μm radius) was 20%. For the same compound, the “number of CD86^+ M1-like TAMs near tumor cells” value ([14]; 5- to 10-μm radius) was “up to 6.22 × 10^4”, the “CD4^+ T cell counts relative to saline” value ([14]; spatial distance 10 μm) was 4.0 fold and the “CD8^+ T cell counts relative to saline” value ([14]; spatial distance 10 μm) was 5.5 fold. The “CD86^+ counts relative to saline” value ([14]; spatial distance 10 μm (text: 5- to 10-μm radius)) was 2.6 times, the “dose dependence of MAPK pathway suppression (pErk, pAkt)” value ([15]; 0, 20, 50 and 100 μM for 24 hours, 50 μM for 0, 24, 36, 48 hours) was “suppressed in a dose-dependent manner” and the “phosphorylation of Erk and Akt” value ([15]; 50 μM, 24 hours) was “strongly inhibited”. For the same compound, the signal-to-noise ratio (EJ xenograft tumor) was 7.8 fold, the “time of highest tumor accumulation” value (EJ xenograft tumor) was 4 h and the “time to target tumor tissue” value (EJ xenograft tumor) was no more than 1 h. The “tumor accumulation relative to PepCXCR4” value (EJ xenograft tumor; 4 hours) was “nearly fourfold” and the “retention in tumor tissue” value (EJ xenograft tumor; nanofiber formed in situ) was “up to 48 hours”.

Source: article PMC9977173 (Science Advances, 2023)
